pIC50: −log10 of the molar value. Values belong to the molecule of their own block, whether it stands above or below them. Active and inactive are the calls of the source. The rule behind the calls is not given here.
Key:
[1] = Inhibition of Tpl2 kinase assessed as MEK phosphorylation by ELISA; design: species or system Homo sapiens
How it was run: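 Tpl2 (0.4 nM) incubated with 35 nM GST-MEK1 substrate and 50 µM ATP in pH 7.2 Mops buffer with MgCl2, DTT, β-glycerophosphate, EGTA and orthovanadate, 1 h at 30 °C, 1% DMSO final; stopped with EDTA. GST-MEK1 captured on anti-GST plates, phospho-Ser217/221 detected by anti-phospho-MEK1 and Eu-labelled secondary (DELFIA); IC50 by curve fitting.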

[2] = target: Epidermal growth factor receptor (Homo sapiens, UniProt P00533); experiment: Inhibition of EGFR kinase autophosphorylation in A431 cells
[3] = system: Blood; experiment: Inhibition of LPS-induced TNFalpha production in human blood; format: functional, tissue-based
How it was run: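 Heparinized blood from healthy male volunteers diluted 1–5 in RPMI/3% FCS at 37 °C; compounds (in DMSO, 1.0% final) added 30 min before LPS at 10 ng/mL, ~3 h incubation. Plasma TNF-α measured by ELISA or electrochemiluminescence.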

[4] = system: Monocyte; experiment: Inhibition of LPS-induced TNFalpha production in human monocytes; format: functional, cell-based
How it was run: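 Monocytes enriched from buffy coat by antibody-cocktail negative selection and two Histopaque-1077 separations, plated at 800,000 cells/well in RPMI/0.5% FBS at 37 °C/5% CO2. Compounds in DMSO added 30 min before LPS at 10 ng/mL, ~3 h incubation; supernatant TNF-α by ELISA or electrochemiluminescence.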

[5] = target: MAP kinase-activated protein kinase 2 (Homo sapiens) (UniProt P49137); experiment: Inhibition of MK2 at 40 uM
[6] = Inhibition of PKA; design: species or system Homo sapiens
[7] = target: T1, MAP kinase p38 (Homo sapiens, UniProt O15264+Q15759+Q16539+P53778); experiment: Inhibition of P-p38 kinase in human monocytes at 40 uM; format: cell-based
[8] = Inhibition of S6 kinase; design: species or system Homo sapiens
[9] = species on record: Homo sapiens; experiment: Inhibition of CAMK2 at 40 uM
[10] = target: Protein kinase C (PKC); experiment: Inhibition of PKC; design: species or system Homo sapiens
[11] = system: Mus musculus; experiment: Inhibition of LPS-induced TNFalpha production in C57B1/6 mouse at 10 mg/kg, ip; format: functional; details: C57B1/6, ip, route intraperitoneal
How it was run: (§1)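 Female C57Bl/6 mice, 8–10 weeks old; compound (10 or 25 mg/kg) or vehicle given ip, then 1 h later LPS plus D-galactosamine in PBS ip (2 and […] final). Mice euthanized with CO2 1.5 h after challenge and bled by cardiac puncture; serum TNF-α compared with vehicle.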

[12] = Inhibition of MEK; design: species or system Homo sapiens
[13] = Clearance in Sprague-Dawley rat; format: ADME, organism-based; details: in vivo
[14] = Bioavailability in Sprague-Dawley rat; format: ADME, organism-based; details: in vivo
[15] = target: T2, Proto-oncogene tyrosine-protein kinase Src (Homo sapiens, UniProt P12931); experiment: Inhibition of Src kinase
[16] = system: Mus musculus; experiment: Inhibition of LPS-induced TNFalpha production in C57B1/6 mouse at 25 mg/kg, ip; format: functional; details: C57B1/6, ip, route intraperitoneal; how it was run: as §1
[17] = target: T2, Proto-oncogene tyrosine-protein kinase Src; experiment: Inhibition of Src kinase at 40 uM
[18] = target: T1, MAP kinase p38; experiment: Inhibition of p38 kinase; format: protein assay
[19] = target: T1, MAP kinase p38; experiment: Inhibition of P-p38 kinase in human monocytes; format: cell-based

Sequence of Epidermal growth factor receptor (P00533 whole entry): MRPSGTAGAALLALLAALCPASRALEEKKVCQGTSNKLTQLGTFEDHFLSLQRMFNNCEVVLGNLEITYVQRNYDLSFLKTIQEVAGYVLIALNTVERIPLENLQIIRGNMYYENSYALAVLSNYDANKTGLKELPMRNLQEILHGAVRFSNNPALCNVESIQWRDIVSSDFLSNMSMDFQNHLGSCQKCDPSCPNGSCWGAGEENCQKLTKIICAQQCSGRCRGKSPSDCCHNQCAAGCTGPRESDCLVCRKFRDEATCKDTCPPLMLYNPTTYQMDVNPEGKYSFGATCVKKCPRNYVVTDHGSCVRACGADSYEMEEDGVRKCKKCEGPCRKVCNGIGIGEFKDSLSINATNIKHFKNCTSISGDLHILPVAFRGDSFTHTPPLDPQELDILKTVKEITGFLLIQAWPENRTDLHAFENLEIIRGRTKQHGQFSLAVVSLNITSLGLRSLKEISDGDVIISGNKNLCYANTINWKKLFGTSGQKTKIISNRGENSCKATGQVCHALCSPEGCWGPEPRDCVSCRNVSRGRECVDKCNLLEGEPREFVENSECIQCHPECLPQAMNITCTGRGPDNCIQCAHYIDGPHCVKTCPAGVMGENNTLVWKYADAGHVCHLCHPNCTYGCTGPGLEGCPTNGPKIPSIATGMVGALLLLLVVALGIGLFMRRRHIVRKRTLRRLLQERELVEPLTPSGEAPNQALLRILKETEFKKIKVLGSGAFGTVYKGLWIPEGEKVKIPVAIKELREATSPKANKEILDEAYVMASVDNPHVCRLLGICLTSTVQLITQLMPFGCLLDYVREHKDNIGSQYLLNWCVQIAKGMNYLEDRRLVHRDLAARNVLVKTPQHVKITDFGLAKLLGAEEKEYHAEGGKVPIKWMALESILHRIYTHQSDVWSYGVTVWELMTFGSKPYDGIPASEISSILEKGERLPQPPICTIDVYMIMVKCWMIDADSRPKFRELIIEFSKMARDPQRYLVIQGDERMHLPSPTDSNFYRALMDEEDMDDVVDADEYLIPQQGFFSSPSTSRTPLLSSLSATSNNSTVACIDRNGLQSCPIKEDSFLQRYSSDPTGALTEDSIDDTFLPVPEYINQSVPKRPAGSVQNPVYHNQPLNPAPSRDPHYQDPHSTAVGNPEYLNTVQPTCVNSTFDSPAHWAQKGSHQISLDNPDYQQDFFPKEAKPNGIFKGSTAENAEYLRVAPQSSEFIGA
Sequence of MAP kinase-activated protein kinase 2 (Homo sapiens) (P49137 whole entry, looked up): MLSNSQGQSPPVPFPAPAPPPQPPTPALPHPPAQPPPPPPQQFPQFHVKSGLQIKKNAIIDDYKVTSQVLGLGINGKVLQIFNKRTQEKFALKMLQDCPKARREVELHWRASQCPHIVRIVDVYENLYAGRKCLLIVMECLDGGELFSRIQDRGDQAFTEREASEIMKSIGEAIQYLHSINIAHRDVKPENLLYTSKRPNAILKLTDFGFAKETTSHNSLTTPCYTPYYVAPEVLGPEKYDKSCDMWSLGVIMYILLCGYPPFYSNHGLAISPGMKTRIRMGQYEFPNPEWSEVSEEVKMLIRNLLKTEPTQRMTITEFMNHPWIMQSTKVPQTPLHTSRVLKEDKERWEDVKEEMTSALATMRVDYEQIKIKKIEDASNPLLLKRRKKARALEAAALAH
T2 sequence (P12931 2-536 limits assumed): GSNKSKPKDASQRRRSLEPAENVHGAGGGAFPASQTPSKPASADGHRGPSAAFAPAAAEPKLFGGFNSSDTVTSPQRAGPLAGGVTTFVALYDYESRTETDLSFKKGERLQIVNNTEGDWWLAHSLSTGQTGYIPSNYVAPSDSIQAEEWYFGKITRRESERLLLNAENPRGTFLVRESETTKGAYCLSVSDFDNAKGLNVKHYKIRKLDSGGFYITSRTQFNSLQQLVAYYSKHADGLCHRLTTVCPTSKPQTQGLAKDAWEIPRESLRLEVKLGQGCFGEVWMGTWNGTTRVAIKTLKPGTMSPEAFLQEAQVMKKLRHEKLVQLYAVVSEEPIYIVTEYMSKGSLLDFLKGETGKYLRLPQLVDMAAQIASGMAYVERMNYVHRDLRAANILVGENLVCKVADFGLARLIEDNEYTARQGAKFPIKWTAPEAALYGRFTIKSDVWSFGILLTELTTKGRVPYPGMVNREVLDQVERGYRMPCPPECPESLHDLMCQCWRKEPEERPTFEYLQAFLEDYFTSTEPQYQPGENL

Compound: CS(=O)(=O)Nc1cccc(Nc2c(C#N)cnc3cnc(NCCN4CCOCC4)cc23)c1
- pIC50 [1]: < 5.00

Compound: N#Cc1cnc2cnc(NCCN3CCOCC3)cc2c1Nc1cccc(Oc2ccccc2)c1
- pIC50 [1]: 4.94

Compound: N#Cc1cnc2cnc(NCCN3CCOCC3)cc2c1Nc1ccc([N+](=O)[O-])cc1
- pIC50 [1]: 5.15

Compound: N#Cc1cnc2cnc(Nc3ccc(F)c(Cl)c3)cc2c1NC1CCCC1
- pIC50 [1]: 5.10

Compound: N#Cc1cnc2cnc(NCc3cccnc3)cc2c1NC1CCNCC1
- pIC50 [1]: < 4.40

Compound: N#Cc1cnc2cnc(NCCN3CCOCC3)cc2c1Nc1cccc(C(=O)O)c1
- pIC50 [1]: < 5.00

Compound: N#Cc1cnc2ccc(NCCN3CCOCC3)cc2c1NC1CCCC1
- pIC50 [1]: 4.71

Compound: N#Cc1cnc2cnc(NCCN3CCOCC3)cc2c1Nc1cccc(I)c1
- pIC50 [1]: 5.15

Compound: N#Cc1cnc2ccc(NCc3ccccc3)cc2c1NC1CCCC1
- pIC50 [1]: 4.68

Compound: N#Cc1cnc2ccc(NCc3ccc(S(N)(=O)=O)cc3)cc2c1NC1CCCC1
- pIC50 [1]: 5.14

Compound: C[C@H](Nc1cc2c(N(C)C3CCCCCC3)c(C#N)cnc2cn1)c1ccccc1
- pIC50 [1]: < 4.40

Compound: N#Cc1cnc2ccc(NCc3c[nH]cn3)cc2c1Nc1ccc(F)c(Cl)c1
- Activity [5]: inactive
- pIC50 [6]: 5.23
- pIC50 [8]: < 5.00
- Activity [9]: inactive
- IC50 [10]: > 10 µM
- pIC50 [12]: 5.62
- inhibition in vivo at 25 mg/kg [16]: 71%
- clearance [13]: 97 mL/min/kg
- Activity [17]: inactive
- IC50 [18]: 30 µM
- bioavailability [14]: 1%
- IC50 [19]: 2.11 µM
- pIC50 [4]: 6.22

Compound: N#Cc1cnc2cnc(NCCN3CCOCC3)cc2c1Nc1ccc(Nc2ccccc2)cc1
- pIC50 [1]: 5.12

Compound: N#Cc1cnc2cnc(NC3CCCC3)cc2c1Nc1ccc(F)c(Cl)c1
- pIC50 [1]: 5.12

Compound: N#Cc1cnc2cnc(NC3CCCCCC3)cc2c1Nc1ccc(F)c(Cl)c1
- pIC50 [1]: 5.28

Compound: N#Cc1cnc2cnc(NCCN3CCOCC3)cc2c1Nc1cccc(C(N)=O)c1
- pIC50 [1]: < 5.00

Compound: CC(C)(C)Nc1cc2c(Nc3ccc(F)c(Cl)c3)c(C#N)cnc2cn1
- pIC50 [1]: < 4.40

Compound: N#Cc1cnc2cnc(NCCN3CCOCC3)cc2c1Nc1ccc(F)cc1
- pIC50 [1]: 4.97

Compound: CC(C)(C)Nc1c(C#N)cnc2ccc(NCc3ccc(S(N)(=O)=O)cc3)cc12
- pIC50 [1]: 5.14

More lines, main results first:

- pIC50 [1]: 7.30
Compound: C[C@@H](Nc1cc2c(Nc3ccc(F)c(Cl)c3)c(C#N)cnc2cn1)c1ccccc1

- pIC50 [2]: < 4.40
- pIC50 [3]: 5.33
- pIC50 [4]: 6.30
- pIC50 [1]: 6.33
Compound: N#Cc1cnc2cnc(NCc3cccnc3)cc2c1NC1CCCCC1

- pIC50 [2]: < 4.70
- Activity [5]: inactive
- pIC50 [6]: < 4.40
- pIC50 [3]: 5.35
- Activity [7]: inactive
- pIC50 [8]: < 4.40
- Activity [9]: inactive
- IC50 [10]: > 40 µM
- pIC50 [12]: < 4.40
- clearance [13]: 30 mL/min/kg
- bioavailability [14]: 14%
- pIC50 [4]: 6.30
- pIC50 [15]: 4.42
- pIC50 [1]: 6.80
Compound: N#Cc1cnc2cnc(NCc3cccnc3)cc2c1NC1CCCCCC1
- inhibition in vivo at 10 mg/kg [11]: 86%

- pIC50 [1]: 5.77
Compound: CC(C)(C)Nc1c(C#N)cnc2ccc(NCc3cccc(C#N)c3)cc12

- pIC50 [2]: < 4.40
- pIC50 [3]: 5.38
- clearance [13]: 50 mL/min/kg
- pIC50 [4]: 6.22
- pIC50 [1]: 6.20
Compound: CC(C)(C)Nc1c(C#N)cnc2cnc(NCc3cccnc3)cc12

- pIC50 [1]: 5.52
Compound: Cn1ccnc1CNc1ccc2ncc(C#N)c(NC(C)(C)C)c2c1

- pIC50 [1]: 6.60
Compound: N#Cc1cnc2ccc(NCCN3CCOCC3)cc2c1Nc1ccc(Oc2ccccc2)cc1

- pIC50 [2]: < 4.40
- pIC50 [3]: 5.11
- clearance [13]: 28 mL/min/kg
- pIC50 [4]: 6.22
- pIC50 [1]: 6.49
Compound: N#Cc1cnc2cnc(NCc3cccnc3)cc2c1NC1CCCC1

- pIC50 [1]: 5.54
Compound: CC(C)(C)Nc1c(C#N)cnc2ccc(NCc3cccc(S(C)(=O)=O)c3)cc12

- pIC50 [1]: 5.44
Compound: N#Cc1cnc2cnc(NCCN3CCOCC3)cc2c1Nc1ccc(F)c(F)c1

- pIC50 [1]: 6.42
Compound: N#Cc1cnc2cnc(NCCN3CCOCC3)cc2c1Nc1ccc(Oc2ccccc2)cc1

- pIC50 [1]: 6.00
Compound: N#Cc1cnc2ccc(NCCN3CCOCC3)cc2c1Nc1ccc(F)c(Cl)c1

- pIC50 [2]: < 4.40
- pIC50 [3]: 5.35
- pIC50 [4]: 6.10
- pIC50 [1]: 6.44
Compound: CCC(C)(C)Nc1c(C#N)cnc2cnc(NCc3cccnc3)cc12

- pIC50 [1]: 5.89
Compound: N#Cc1cnc2ccc(NCc3cccc[n+]3[O-])cc2c1NC1CCCC1

- pIC50 [1]: 5.89
Compound: CC(C)(C)Nc1c(C#N)cnc2ccc(NCc3cccc[n+]3[O-])cc12

- pIC50 [1]: 5.80
Compound: N#Cc1cnc2ccc(NCc3ccn[nH]3)cc2c1NC1CCCC1

- pIC50 [1]: 5.80
Compound: CC(C)(C)Nc1c(C#N)cnc2ccc(NCc3ccn[nH]3)cc12

- pIC50 [4]: 5.70
- pIC50 [1]: 6.57
Compound: C#CC(C)(C)Nc1c(C#N)cnc2cnc(NCc3cccnc3)cc12
- Activity [3]: inactive

- pIC50 [1]: 7.74
Compound: N#Cc1cnc2ccc(NCc3cccnc3)cc2c1Nc1ccc(F)c(Cl)c1

- pIC50 [1]: 5.54
Compound: CS(=O)(=O)c1cccc(CNc2ccc3ncc(C#N)c(NC4CCCC4)c3c2)c1

- pIC50 [1]: 5.66
Compound: N#Cc1cccc(CNc2ccc3ncc(C#N)c(NC4CCCC4)c3c2)c1

- pIC50 [1]: 5.62
Compound: N#Cc1cnc2ccc(NCc3cccnc3)cc2c1NC1CCCC1

- pIC50 [2]: > 5.30
- pIC50 [3]: 4.70
- pIC50 [4]: 5.96
- pIC50 [1]: 6.40
Compound: N#Cc1cnc2cnc(NCc3cccnc3)cc2c1Nc1ccccc1

- pIC50 [1]: 5.59
Compound: N#Cc1cnc2ccc(NCc3cccnc3)cc2c1NC1CCCCCC1

- pIC50 [3]: < 4.70
- pIC50 [4]: 5.96
- pIC50 [1]: 7.30
Compound: N#Cc1cnc2cnc(NCc3cccnc3)cc2c1Nc1ccc(F)c(Cl)c1

- pIC50 [1]: 6.04
Compound: C[C@H](Nc1cc2c(NC3CCCCCC3)c(C#N)cnc2cn1)c1ccccc1

- pIC50 [2]: < 4.40
- pIC50 [1]: 5.55
Compound: N#Cc1cnc2cnc(NCc3cccnc3)cc2c1NC1CC1

- pIC50 [1]: 5.52
Compound: Cn1ccnc1CNc1ccc2ncc(C#N)c(NC3CCCC3)c2c1

- pIC50 [1]: 5.77
Compound: N#Cc1ccccc1CNc1ccc2ncc(C#N)c(NC3CCCC3)c2c1

From ChEMBL document CHEMBL1149691, “Identification of a novel class of selective Tpl2 kinase inhibitors: 4-Alkylamino-[1,7]naphthyridine-3-carbonitriles” (Bioorg Med Chem, 2007)
